In ChEMBL document CHEMBL5674890, “Selective inhibition of CBP/p300 HAT by A-485 results in suppression of lipogenesis and hepatic gluconeogenesis” (Cell Death Dis, 2020) one finds inhibition and Activity data, which are given here for 1 compound.

The test system of test [1] is Adipocyte. Nature of the test: Inhibition of lipogenesis in mouse adipocytes isolated stromal vascular cells assessed as decrease in C/EBPalpha mRNA expression measured after 24 hrs by RT-qPCR assay. The class given is functional, cell-based. The gist of the method:
(§1)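 Stromal vascular cells from inguinal WAT of C57BL/6 mice, grown in DMEM/F12 + 10% FBS at 37 °C, 10% CO2. At confluence, induced 48 h with 5 μg/ml insulin, 1 μM dexamethasone, 0.5 mM isobutylmethylxanthine, then 6 days in 5 μg/ml insulin; fully differentiated day 8. Mature adipocytes exposed to inhibitor 24 h. Total RNA by Trizol, SYBR Green RT-qPCR; protein by western blot.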
A general note: Real-time PCR tracks product formation cycle by cycle.

Test [2] deals with T1, CREB-binding protein/Histone acetyltransferase p300 (Homo sapiens) (UniProt Q09472+Q92793). As to the kind of experiment: Inhibition of CBP/p300 in mouse primary hepatocytes stimulated with 100 uM 8-Br-cAMP assessed as decrease in FOXO1 abundance in nucleus at 3 uM. The settings on record: Primary hepatocyte. It counts as cell-based. The gist of the method: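 Primary mouse hepatocytes treated with 3 μM compound and 100 μM 8-Br-cAMP. Nuclear and cytoplasmic fractions separated with a commercial kit; FOXO1 detected by western blot.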
T1 sequence (Q09472 whole entry, looked up): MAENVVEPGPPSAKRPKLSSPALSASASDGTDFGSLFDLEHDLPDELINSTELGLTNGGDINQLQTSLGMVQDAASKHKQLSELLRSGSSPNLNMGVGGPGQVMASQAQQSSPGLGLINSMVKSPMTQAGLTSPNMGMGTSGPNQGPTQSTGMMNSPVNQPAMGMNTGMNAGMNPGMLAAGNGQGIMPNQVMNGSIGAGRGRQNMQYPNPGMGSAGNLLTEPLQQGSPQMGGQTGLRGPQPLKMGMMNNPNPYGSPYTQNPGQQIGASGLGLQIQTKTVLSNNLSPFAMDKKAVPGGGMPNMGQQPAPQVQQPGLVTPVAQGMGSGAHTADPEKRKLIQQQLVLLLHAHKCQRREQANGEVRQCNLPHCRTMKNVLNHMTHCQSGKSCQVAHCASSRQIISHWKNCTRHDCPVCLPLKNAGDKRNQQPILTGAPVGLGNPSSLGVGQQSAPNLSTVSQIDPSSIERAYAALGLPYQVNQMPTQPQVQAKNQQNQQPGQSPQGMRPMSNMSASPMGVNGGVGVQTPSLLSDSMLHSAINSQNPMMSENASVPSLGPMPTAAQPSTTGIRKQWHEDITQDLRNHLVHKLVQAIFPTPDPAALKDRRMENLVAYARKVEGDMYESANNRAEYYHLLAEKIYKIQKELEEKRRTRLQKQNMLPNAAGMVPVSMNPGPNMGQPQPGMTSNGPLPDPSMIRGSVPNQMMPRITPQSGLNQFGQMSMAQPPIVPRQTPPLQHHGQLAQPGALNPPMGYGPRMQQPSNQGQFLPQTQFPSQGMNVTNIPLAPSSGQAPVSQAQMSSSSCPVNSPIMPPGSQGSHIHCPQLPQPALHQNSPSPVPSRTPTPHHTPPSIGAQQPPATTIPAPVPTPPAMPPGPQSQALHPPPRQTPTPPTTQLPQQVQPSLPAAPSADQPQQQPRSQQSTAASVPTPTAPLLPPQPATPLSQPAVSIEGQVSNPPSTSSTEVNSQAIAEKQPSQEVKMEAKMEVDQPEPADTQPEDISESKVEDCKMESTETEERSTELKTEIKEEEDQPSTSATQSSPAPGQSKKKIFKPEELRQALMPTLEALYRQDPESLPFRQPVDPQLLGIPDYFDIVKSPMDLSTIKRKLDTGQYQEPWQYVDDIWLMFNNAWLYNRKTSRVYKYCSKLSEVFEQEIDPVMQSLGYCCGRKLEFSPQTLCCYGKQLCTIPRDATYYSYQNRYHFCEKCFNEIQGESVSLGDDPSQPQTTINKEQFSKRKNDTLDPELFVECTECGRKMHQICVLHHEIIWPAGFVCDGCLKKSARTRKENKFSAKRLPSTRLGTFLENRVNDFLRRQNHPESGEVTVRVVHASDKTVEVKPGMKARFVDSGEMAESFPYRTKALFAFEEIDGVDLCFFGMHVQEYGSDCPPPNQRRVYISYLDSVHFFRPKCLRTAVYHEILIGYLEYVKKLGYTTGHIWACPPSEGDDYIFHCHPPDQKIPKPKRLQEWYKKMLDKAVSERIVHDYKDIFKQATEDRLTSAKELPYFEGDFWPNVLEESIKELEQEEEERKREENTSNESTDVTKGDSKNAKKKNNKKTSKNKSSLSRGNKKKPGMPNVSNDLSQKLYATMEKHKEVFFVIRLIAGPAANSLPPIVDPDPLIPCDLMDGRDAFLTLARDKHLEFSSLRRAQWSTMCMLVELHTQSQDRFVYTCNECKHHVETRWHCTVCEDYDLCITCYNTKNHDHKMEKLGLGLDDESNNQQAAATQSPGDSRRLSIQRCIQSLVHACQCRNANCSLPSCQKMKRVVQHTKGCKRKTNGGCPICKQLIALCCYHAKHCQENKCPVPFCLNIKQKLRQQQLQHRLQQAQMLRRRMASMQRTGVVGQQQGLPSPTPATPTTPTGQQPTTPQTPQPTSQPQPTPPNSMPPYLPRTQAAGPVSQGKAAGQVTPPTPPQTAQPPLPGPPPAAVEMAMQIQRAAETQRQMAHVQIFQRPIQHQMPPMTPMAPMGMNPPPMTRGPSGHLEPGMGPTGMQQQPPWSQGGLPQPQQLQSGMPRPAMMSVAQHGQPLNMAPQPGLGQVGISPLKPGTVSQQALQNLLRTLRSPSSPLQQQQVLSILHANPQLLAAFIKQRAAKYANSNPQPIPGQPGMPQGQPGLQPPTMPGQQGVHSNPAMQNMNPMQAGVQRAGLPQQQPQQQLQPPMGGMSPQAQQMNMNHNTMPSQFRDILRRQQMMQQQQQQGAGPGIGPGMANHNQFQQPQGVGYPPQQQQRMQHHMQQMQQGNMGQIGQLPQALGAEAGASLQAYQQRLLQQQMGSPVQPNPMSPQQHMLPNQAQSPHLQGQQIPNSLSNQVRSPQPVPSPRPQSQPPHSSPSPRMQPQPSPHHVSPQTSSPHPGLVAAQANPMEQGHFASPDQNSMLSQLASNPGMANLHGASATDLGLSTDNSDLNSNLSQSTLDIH
T1 sequence (Q92793 whole entry, looked up): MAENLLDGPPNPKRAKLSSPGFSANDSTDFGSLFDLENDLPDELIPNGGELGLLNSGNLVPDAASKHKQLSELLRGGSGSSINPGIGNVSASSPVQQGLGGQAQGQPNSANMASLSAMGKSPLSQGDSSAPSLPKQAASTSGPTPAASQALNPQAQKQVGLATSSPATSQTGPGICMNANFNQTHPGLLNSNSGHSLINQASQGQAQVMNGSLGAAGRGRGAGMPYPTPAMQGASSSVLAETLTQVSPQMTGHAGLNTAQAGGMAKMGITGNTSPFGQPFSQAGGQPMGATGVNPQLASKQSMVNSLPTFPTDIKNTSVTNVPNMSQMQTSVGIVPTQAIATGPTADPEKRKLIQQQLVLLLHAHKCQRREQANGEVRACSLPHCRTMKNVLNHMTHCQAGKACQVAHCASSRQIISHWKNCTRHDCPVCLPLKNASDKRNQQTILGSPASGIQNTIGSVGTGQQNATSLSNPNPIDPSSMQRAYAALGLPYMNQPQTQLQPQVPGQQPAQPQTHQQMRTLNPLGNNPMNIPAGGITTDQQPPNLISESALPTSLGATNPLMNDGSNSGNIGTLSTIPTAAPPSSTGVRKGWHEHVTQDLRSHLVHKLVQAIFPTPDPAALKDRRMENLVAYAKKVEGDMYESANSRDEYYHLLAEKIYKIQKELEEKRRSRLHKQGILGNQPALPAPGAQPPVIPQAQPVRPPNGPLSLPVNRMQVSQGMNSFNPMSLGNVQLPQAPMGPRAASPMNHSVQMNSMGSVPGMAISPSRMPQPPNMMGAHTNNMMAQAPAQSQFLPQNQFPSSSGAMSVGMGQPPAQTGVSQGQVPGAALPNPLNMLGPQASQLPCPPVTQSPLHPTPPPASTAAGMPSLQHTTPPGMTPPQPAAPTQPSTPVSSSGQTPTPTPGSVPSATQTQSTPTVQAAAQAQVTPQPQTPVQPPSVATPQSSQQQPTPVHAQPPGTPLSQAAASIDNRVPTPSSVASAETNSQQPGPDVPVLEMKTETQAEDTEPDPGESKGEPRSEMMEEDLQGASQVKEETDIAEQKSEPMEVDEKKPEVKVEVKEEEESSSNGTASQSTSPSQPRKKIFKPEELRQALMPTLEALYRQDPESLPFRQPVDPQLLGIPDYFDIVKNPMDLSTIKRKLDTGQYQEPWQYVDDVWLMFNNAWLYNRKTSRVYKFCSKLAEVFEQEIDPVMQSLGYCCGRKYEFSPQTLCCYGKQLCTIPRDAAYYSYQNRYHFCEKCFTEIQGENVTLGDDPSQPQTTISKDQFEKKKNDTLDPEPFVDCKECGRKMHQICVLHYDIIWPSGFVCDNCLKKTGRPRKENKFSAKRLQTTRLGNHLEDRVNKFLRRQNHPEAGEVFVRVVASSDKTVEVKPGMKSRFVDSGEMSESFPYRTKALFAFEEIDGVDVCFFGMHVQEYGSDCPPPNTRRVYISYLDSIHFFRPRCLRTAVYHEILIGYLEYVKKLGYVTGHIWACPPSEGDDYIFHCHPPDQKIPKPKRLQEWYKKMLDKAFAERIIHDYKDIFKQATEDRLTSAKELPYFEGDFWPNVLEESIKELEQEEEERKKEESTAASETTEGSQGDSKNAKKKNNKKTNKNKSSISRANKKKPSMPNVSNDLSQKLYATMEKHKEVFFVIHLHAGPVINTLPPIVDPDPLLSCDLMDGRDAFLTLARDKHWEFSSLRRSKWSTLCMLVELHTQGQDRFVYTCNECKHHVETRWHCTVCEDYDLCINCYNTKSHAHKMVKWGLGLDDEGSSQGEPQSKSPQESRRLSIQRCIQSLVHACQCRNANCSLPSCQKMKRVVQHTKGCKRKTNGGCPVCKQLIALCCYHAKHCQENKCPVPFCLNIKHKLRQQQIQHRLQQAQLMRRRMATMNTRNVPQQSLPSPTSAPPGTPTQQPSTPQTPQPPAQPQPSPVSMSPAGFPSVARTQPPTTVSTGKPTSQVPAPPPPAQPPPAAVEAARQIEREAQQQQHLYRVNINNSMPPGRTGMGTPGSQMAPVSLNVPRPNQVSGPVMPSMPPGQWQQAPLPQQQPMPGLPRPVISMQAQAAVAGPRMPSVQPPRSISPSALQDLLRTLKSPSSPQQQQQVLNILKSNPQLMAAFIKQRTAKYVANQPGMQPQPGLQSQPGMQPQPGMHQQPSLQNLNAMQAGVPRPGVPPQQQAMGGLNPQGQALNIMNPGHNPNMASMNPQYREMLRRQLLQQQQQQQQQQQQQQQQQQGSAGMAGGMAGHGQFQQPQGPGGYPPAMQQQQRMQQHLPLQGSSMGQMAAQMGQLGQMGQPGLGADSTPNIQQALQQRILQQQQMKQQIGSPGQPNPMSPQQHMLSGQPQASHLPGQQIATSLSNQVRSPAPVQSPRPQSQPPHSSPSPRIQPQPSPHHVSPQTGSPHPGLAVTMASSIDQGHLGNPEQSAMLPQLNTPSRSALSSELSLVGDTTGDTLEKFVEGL

The subject of test [3] is Mus musculus. As to the kind of experiment: Inhibition of hepatic lipogenesis in C57BL/6 mouse supplemented with normal chow diet assessed as decrease in ChREBP protein expression at 20 mg/kg/day, ip administered for 1 week measured by western blot analysis. It counts as functional, organism-based. Conditions: time 1.0 weeks. The gist of the method: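 Normal-chow male C57BL/6 mice, 8 weeks old, were injected ip at 20 mg·kg−1·day−1 daily for 7 days or given vehicle. Liver tissue was homogenized in lysis buffer, and FAS and ChREBP protein were assessed by western blot. n = 5–9.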
For orientation: Immunoblotting shows a protein as a band on a membrane.

Test [4] relates to Mus musculus. Nature of the test: Anti-obesity activity in 16 hrs fasted C57BL/6 mouse supplemented with normal chow diet assessed as decrease in blood glucose level at 20 mg/kg/day, ip administered for 1 week measured after 15 mins by intraperitoneal glucose tolerance test. The class given is functional, organism-based. Conditions: time 1.0 weeks. The gist of the method: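 Male C57BL/6 mice on normal chow, 8 weeks old, given 20 mg·kg−1·day−1 ip daily for 7 days. After 16 h fasting, glucose 2 g/kg body weight ip; blood glucose read during the test. Mean ± SEM, n = 5–9; t test or ANOVA, P < 0.05.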

The test system of test [5] is Adipocyte. As to the kind of experiment: Inhibition of lipogenesis in mouse adipocytes isolated stromal vascular cells assessed as decrease in FASN mRNA expression measured after 24 hrs by RT-qPCR assay. It counts as functional, cell-based. In a few lines: as §1
Test [6] deals with Mus musculus. As to the kind of experiment: Anti-obesity activity in 6 hrs fasted C57BL/6 mouse supplemented with normal chow diet assessed as effect on fasting blood glucose at 20 mg/kg/day, ip administered for 1 week. Conditions: time 1.0 weeks. It counts as functional, organism-based. The gist of the method:
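8-week-old male C57BL/6 mice on normal chow, ip 20 mg·kg−1·day−1 for 7 days. Blood glucose measured randomly fed or after 6 h or 16 h fasting, as the line states. Mean ± SEM, n = 5–9.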

Test [7] relates to Mus musculus. Nature of the test: Inhibition of lipogenesis in C57BL/6 mouse supplemented with normal chow diet assessed as decrease in SCD1 mRNA expression at 20 mg/kg/day, ip administered for 1 week measured by RT-qPCR assay. The class given is functional, organism-based. Conditions: time 1.0 weeks. The gist of the method: (§2)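 Eight-week-old male C57BL/6 mice on normal chow were given 20 mg·kg−1·day−1 ip daily for 7 days or vehicle. Epididymal WAT was collected. Lipogenic, adipogenic and fatty-acid-oxidation transcripts were quantified by Trizol extraction and SYBR Green RT-qPCR. FAS, ACC, PPARγ and C/EBPα protein were assessed by western blot. n = 5–9; mean ± SEM.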

Test [8] has as its system Adipocyte. As to the kind of experiment: Inhibition of lipogenesis in mouse adipocytes isolated stromal vascular cells assessed as decrease in PPARgamma protein expression measured after 24 hrs by western blot analysis. It counts as functional, cell-based.
Test [9] has as its system Mus musculus. Nature of the test: Anti-obesity activity in C57BL/6 mouse supplemented with normal chow diet assessed as decrease in total fat mass at 20 mg/kg/day, ip administered for 1 week measured by EchoMRI live analysis. The class given is functional. Also noted: scale not given: the % may be the effect or the level left. The settings on record: time 1 weeks. In a few lines: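 Normal-chow male C57BL/6 mice, 8 weeks old, ip 20 mg·kg−1·day−1 daily for 7 days. Total lean and fat mass measured in live animals by EchoMRI. Mean ± SEM, n = 5–9.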

Test [10] has as its system Mus musculus. As to the kind of experiment: Inhibition of lipogenesis in C57BL/6 mouse supplemented with normal chow diet assessed as decrease in FAS protein expression at 20 mg/kg/day, ip administered for 1 week measured by western blot analysis. The class given is functional, organism-based. Conditions: time 1.0 weeks. The gist of the method:
as §2

In test [11] the test system is Hepatocyte. Nature of the test: Inhibition of glucogenesis in mouse primary hepatocytes stimulated with 100 uM 8-Br-cAMP assessed as decrease in FBP mRNA expression at 3 uM measured after 8 hrs by RT-qPCR assay.
The test system of test [12] is Mus musculus. Nature of the test: Inhibition of lipogenesis in C57BL/6 mouse supplemented with normal chow diet assessed as decrease in C/EBPalpha protein expression at 20 mg/kg/day, ip administered for 1 week measured measured by western blot analysis. The settings on record: time 1.0 weeks. It counts as functional, organism-based. The gist of the method: as §2

Test [13] concerns Mus musculus. Nature of the test: Inhibition of lipogenesis in C57BL/6 mouse supplemented with normal chow diet assessed as decrease in LPL mRNA expression at 20 mg/kg/day, ip administered for 1 week measured measured by RT-qPCR assay. The class given is functional, organism-based. Conditions: time 1.0 weeks. In a few lines: as §2
Test [14] has as its target T1, CREB-binding protein/Histone acetyltransferase p300 (Homo sapiens). As to the kind of experiment: Inhibition of CBP/p300 in human HEK293T cells expressing HA-FOXO1 stimulated with 100 uM 8-Br-cAMP assessed as decrease in FOXO1 abundance in nucleus at 3 uM measured after 24 hrs by immunofluorescence analysis. The class given is cell-based. Conditions: time 3.0 hrs, in the assay text read “3 hrs” for “24 hrs”. In a few lines: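 HEK293T cells transfected with HA-FOXO1 plasmid for 24 h, then treated 3 h with 3 μM compound and 100 μM 8-Br-cAMP. Staining steps: fixed in 10% formalin, permeabilized 0.1% Triton X100, blocked 5% BSA, anti-HA (1:200) overnight at 4 °C, FITC secondary, DAPI. Localization imaged by fluorescence microscopy.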

Test [15] relates to Mus musculus. As to the kind of experiment: Inhibition of lipogenesis in C57BL/6 mouse supplemented with high-fat diet assessed as decrease in ACC mRNA expression at 20 mg/kg/day, ip administered for 1 week measured by RT-qPCR assay. It counts as functional, organism-based. The settings on record: time 1.0 weeks. The gist of the method:
(§3)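 Male C57BL/6 mice were fed high-fat diet for 14 weeks from 5 weeks of age, then injected ip with 20 mg·kg−1·day−1 for 7 days or given vehicle. Epididymal and inguinal WAT were weighed, examined by H&E, and analysed. Transcripts were measured by Trizol/SYBR Green RT-qPCR; proteins by western blot. n = 5–9; mean ± SEM.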

In test [16] the test system is Adipocyte. Nature of the test: Inhibition of lipogenesis in mouse adipocytes isolated stromal vascular cells assessed as decrease in adiponectin mRNA expression measured after 24 hrs by RT-qPCR assay. It counts as functional, cell-based. The gist of the method:
as §1

The subject of test [17] is Mus musculus. As to the kind of experiment: Inhibition of lipogenesis in C57BL/6 mouse supplemented with high-fat diet assessed as decrease in FASN mRNA expression at 20 mg/kg/day, ip administered for 1 week measured by RT-qPCR assay. The class given is functional, organism-based. The settings on record: time 1.0 weeks. In a few lines: as §3
Test [18] deals with Mus musculus. As to the kind of experiment: Inhibition of lipogenesis in C57BL/6 mouse supplemented with high-fat diet assessed as decrease in DGAT2 mRNA expression at 20 mg/kg/day, ip administered for 1 week measured by RT-qPCR assay. Conditions: time 1.0 weeks. The class given is functional, organism-based. The gist of the method:
as §3

The test system of test [19] is Hepatocyte. As to the kind of experiment: Inhibition of glucogenesis in mouse primary hepatocytes stimulated with 100 uM 8-Br-cAMP assessed as decrease in C/EBPalpha protein expression at 3 uM measured after 12 hrs by western blot analysis. It counts as functional, cell-based. In a few lines: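 Primary mouse hepatocytes incubated 12 h with 3 μM compound and 100 μM 8-Br-cAMP. Lysates western blotted for FOXO1, C/EBPα or PGC1α. Three independent experiments.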

Calls of active or inactive are those of the source. No cut-off for these calls is given here.

Take `CNC(=O)Nc1ccc2c(c1)CCS21OC(=O)N(CC(=O)N(Cc2ccc(F)cc2)[C@@H](C)C(F)(F)F)C1=O` (some centres undefined): the inhibition result (in the test with Adipocyte [1]; in test [2]; with Mus musculus [3]; in the test with Adipocyte [5]; in the test on Mus musculus [7]; in the test with Adipocyte [8]) was “Active” in each case. Moreover, the inhibition result (in the test on Mus musculus [10]; with Hepatocyte [11]; in the test on Mus musculus [12]; with Mus musculus [13]; in test [14]; with Mus musculus [15]) was “Active” throughout. The inhibition result with Adipocyte [16], in the test with Mus musculus [17], in the test on Mus musculus [18] and in the test with Hepatocyte [19] was “Active” each time. In addition, in the test with Mus musculus [4], the result was Active. For the same compound, in the test with Mus musculus [6], the outcome was inactive. The Activity in the test with Mus musculus [9] is around 14%.
